Assay results as given in ChEMBL document CHEMBL1156144, “Biaryl ethers as novel non-nucleoside reverse transcriptase inhibitors with improved potency against key mutant viruses” (J Med Chem, 2009).

Columns and labels:
[1] = Volume of distribution in Sprague-Dawley rat at 2 mg/kg, iv; assay type: ADME, organism-based; set-up: dose 2 mg/kg, route intravenous; settings: in vivo
Rattus norvegicus = assay: AUC in Sprague-Dawley rat at 2 mg/kg, iv; assay type: ADME, organism-based, Plasma; set-up: dose 2 mg/kg, route intravenous; settings: in vivo
[2] = system: Human immunodeficiency virus; assay: Antiviral activity against wild type HIV H9-3B infected in human MT2 cells assessed as inhibition of viral replication measuring p24 level after 3 days in presence of 50% normal human serum; assay type: functional; settings: Human immunodeficiency virus 1, H9-3B, 72 h, read-out: CIC95
How it was run: (§1)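 Multiple-cycle spread assay in MT2 cells with wild-type H9IIIB virus. Cells were infected overnight at moi ≈ 0.01 without compound, washed, then cultured 3 days across varying compound concentrations in RPMI 1640 with 10% FBS or 50% NHS. p24 was measured in supernatants. CIC95 is the lowest concentration inhibiting replication ≥95%, as the geometric mean of ≥2 determinations.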

[3] = system: Human immunodeficiency virus; assay: Antiviral activity against HIV with reverse transcriptase K103N mutant infected in human MT2 cells assessed as inhibition of viral replication measuring p24 level after 3 days in presence of 10% fetal bovine serum; assay type: functional; settings: Human immunodeficiency virus 1, MT2, Serum, 72 h; read-out: CIC95
How it was run: (§2)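 Multiple-cycle replication (Spread) assay in MT2 cells with H9IIIB-background mutant virus. Cells were infected overnight at moi ≈ 0.01 without compound, washed, then cultured 3 days across a range of compound concentrations in medium with 10% FBS. p24 was measured in supernatants. CIC95 is the lowest concentration inhibiting replication by ≥95%, reported as the geometric mean of ≥2 determinations.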

[4] = Inhibition of RNA-dependent DNA polymerase activity of wild type HIV reverse transcriptase assessed as BrdU incorporation by standard ECL assay; set-up: species or system Human immunodeficiency virus
How it was run: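 Purified recombinant wild-type RT polymerase activity was measured using a 500-nt heteropolymeric RNA template and a biotinylated DNA primer. BrdU incorporation was detected with a ruthenylated anti-BrdU antibody by electrochemiluminescence. Ki is the geometric mean of at least two determinations, each within 25% of the mean.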

[5] = Clearance in Sprague-Dawley rat at 2 mg/kg, iv; assay type: ADME, organism-based; set-up: dose 2 mg/kg, route intravenous; settings: in vivo
[6] = system: Human immunodeficiency virus; assay: Antiviral activity against wild type HIV H9-3B infected in human MT2 cells assessed as inhibition of viral replication measuring p24 level after 3 days in presence of 10% fetal bovine serum; assay type: functional; settings: Human immunodeficiency virus 1, MT2, Serum; read-out: CIC95; how it was run: as §1
[7] = Half life in Sprague-Dawley rat at 2 mg/kg, iv; assay type: ADME, organism-based; set-up: dose 2 mg/kg, route intravenous; settings: in vivo
[8] = target: Human immunodeficiency virus type 1 reverse transcriptase (Human immunodeficiency virus 1, UniProt Q72547, K103N); assay: Inhibition of RNA-dependent DNA polymerase activity of recombinant HIV reverse transcriptase K103N mutant assessed as BrdU incorporation by standard ECL assay
[9] = system: Human immunodeficiency virus; assay: Antiviral activity against HIV with reverse transcriptase Y181C mutant infected in human MT2 cells assessed as inhibition of viral replication measuring p24 level after 3 days in presence of 10% fetal bovine serum; assay type: functional; settings: Human immunodeficiency virus 1, MT2, Serum, 72 h; read-out: CIC95; how it was run: as §2
[10] = system: Human immunodeficiency virus; assay: Antiviral activity against HIV with reverse transcriptase K103N/Y181C double mutant infected in human MT2 cells assessed as inhibition of viral replication measuring p24 level after 3 days in presence of 10% fetal bovine serum; assay type: functional; settings: Human immunodeficiency virus 1, MT2, Serum, 72 h; read-out: CIC95; how it was run: as §2

Compound: CNc1ccc2c(COc3ccc(Cl)c(Oc4cc(Cl)cc(C#N)c4)c3)noc2n1
- Vd [1]: 2 L/kg
- AUC (Rattus norvegicus): 0.8 µM
- IC95 [2]: 0.103 µM
- IC95 [3]: 0.309 µM
- Ki [4]: 0.0003 µM
- clearance [5]: 24.6 mL/min/kg
- IC95 [6]: 0.103 µM
- half-life [7]: 2 h
- Ki [8]: 0.0009 µM

Compound: CN(C)c1ccc2c(COc3ccc(Cl)c(Oc4cc(Cl)cc(C#N)c4)c3)noc2n1
- IC95 [2]: 0.309 µM
- IC95 [3]: 0.309 µM
- Ki [4]: 0.0003 µM
- IC95 [6]: 0.103 µM
- Ki [8]: 0.0009 µM

Compound: N#Cc1cc(Cl)cc(Oc2cc(OCc3noc4nc(N5CCCCC5)ccc34)ccc2Cl)c1
- IC95 [3]: > 8.33 µM
- Ki [4]: 0.0022 µM
- IC95 [9]: > 8.33 µM
- IC95 [6]: > 8.33 µM
- Ki [8]: 0.0072 µM

Compound: Cc1cc(OCc2n[nH]c3ncccc23)cc(Oc2cc(Cl)cc(C#N)c2)c1Cl
- IC95 [10]: 0.278 µM
- IC95 [2]: 0.103 µM
- IC95 [3]: 0.103 µM
- Ki [4]: 0.0004 µM
- IC95 [9]: 0.031 µM
- IC95 [6]: 0.011 µM
- Ki [8]: 0.0019 µM

Compound: N#Cc1cc(Cl)cc(Oc2cc(OCc3noc4nc(N5CCNCC5)ccc34)ccc2Cl)c1
- IC95 [10]: 0.833 µM
- IC95 [2]: 0.309 µM
- IC95 [3]: 0.103 µM
- Ki [4]: 0.0017 µM
- IC95 [9]: 0.833 µM
- IC95 [6]: 0.033 µM
- Ki [8]: 0.003 µM
